Among the data in PubChem BioAssay are GFP response vs DMSO and GFP response relative to DMSO values, retold here.

Each structure is given as a SMILES string. Calls of active or inactive are those of the source.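 The calls were made as follows: active = GFP response above 150% of the DMSO control; inconclusive = fewer than 70 events counted in any yeast strain; inactive = the rest.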

The nature of one test: hit retest on RPL19A-GFP reporter strain – cell-based, S. cerevisiae, flow cytometry, cherry picks, mother/daughter gates, confirmation (AID 2270). To be noted: 3 h, measured here: mother cell gate, at 10 µM, stronger effect = lower value, 100 = same GFP as DMSO wells.
As to `COC(=O)Cn1cc(/C=C/c2cc[n+](C)cc2)c2ccccc21`, the GFP response vs DMSO came out at 98.2%.

In the case of `C=CCNC(=S)N/N=C(\C)c1cccc(OC)c1`, the GFP response vs DMSO turned out to be 101%.

Compound `COc1cccc(-c2nnc(NC(=O)c3ccc(S(=O)(=O)N4CCOCC4)cc3)o2)c1` had a GFP response vs DMSO of 96.5%.

Compound `CCc1ccc(CNC(=O)CCC(=O)N2Cc3cccc(OC)c3Oc3ncccc32)cc1` returned a GFP response vs DMSO of 99.9%.

In turn, `N#C/C(=C\c1c(N2CCCCCC2)nc2ccccn2c1=O)C(=O)NCc1ccco1` came in with a GFP response vs DMSO of 96.2%.

In turn, `C=CCn1c(=O)c(C(=O)NCCc2ccccc2)c(O)c2ccccc21` showed a GFP response vs DMSO of 100%.

As to `CCOC(=O)COc1c(Cl)cc(/C=C2\N=C(C)OC2=O)cc1OC`, the GFP response vs DMSO stood at 103%.

The compound `CCOc1ccccc1/C=C/C(=O)c1ccc(Cl)cc1` gave a GFP response vs DMSO of 98.5%.

For the compound `Cc1c([N+](=O)[O-])cnc(Sc2ccccc2)c1[N+](=O)[O-]`, the GFP response vs DMSO was 98.9%.

Consider `O=C(COC(=O)c1ccc(NS(=O)(=O)c2cccs2)cc1O)Nc1nc2ccccc2s1`, for which the GFP response vs DMSO came out at 101%.

Take `COc1ccc(Sc2ncnc3onc(C)c23)cc1`: the GFP response vs DMSO was 95.4%.

The compound `Cc1ccc(S(=O)(=O)N2C3C=CC(C3)C2C(=O)O)cc1` (stereo not given) came in with a GFP response vs DMSO of 95.2%.

`Cc1ccc(C(C[N+](=O)[O-])Sc2ccc(N)cc2)cc1` (stereo not given) displayed a GFP response vs DMSO of 94.8%.

For `CCOc1ccc(N2C(=O)CC(SCCN)C2=O)cc1` (stereo not given), the GFP response vs DMSO turned out to be 96.6%.

`O=C(O)Cc1sc(Nc2ccccc2)nc1-c1cccs1`: the GFP response vs DMSO is 97.9%.

In the case of `COc1ccccc1-c1noc(CCC(=O)Nc2cccc(C(F)(F)F)c2)n1`, the GFP response vs DMSO worked out at 98.5%.

`Cn1cc(/C=C/c2cc[n+](C)cc2)c2cc(Cl)ccc21` showed a GFP response vs DMSO of 100%.

With `COc1cccc(-c2noc(-c3cccnc3)n2)c1`, the GFP response vs DMSO is 96.3%.

In turn, `COc1ccc(-c2ccc(SCC(=O)N3c4ccccc4CC3C)nn2)cc1OC` (stereo not given) came in with a GFP response vs DMSO of 99.3%.

Compound `Cc1ccc2c(nc3s/c(=C\c4ccc(-c5ccccc5C(=O)O)o4)c(=O)n32)c1C` displayed a GFP response vs DMSO of 117%.

The compound `COC(=O)C1=C(C)NC(C)=C(C(=O)OC)C1c1ccc(OC(=O)c2oc3ccccc3c2C)c(OC)c1` gave a GFP response vs DMSO of 98.8%.

Compound `COc1ccc(N2CCN(C(=O)C3CCCN(S(=O)(=O)c4ccc(C)cc4)C3)CC2)cc1` (stereo not given) displayed a GFP response vs DMSO of 93.4%.

`O=C(Nc1nccs1)C(c1ccccc1)N1CCCCC1` (stereo not given) came in with a GFP response vs DMSO of 104%.

Regarding `C/C(=N\NC(=O)c1cccc(Br)c1)c1ccc(Br)cc1`, the GFP response vs DMSO was 95%.

As for `O=C(OCCCOC(=O)c1ccc(Br)o1)c1ccc(Br)o1`, the GFP response vs DMSO came out at 98%.

Regarding `CCOC(=O)Cc1csc(NC(=O)c2sc3nc4c(C)cc(C)cc4cc3c2N)n1`, the GFP response vs DMSO is 97.7%.

`Cc1nn2c(N3CCOCC3)c3c(nc2c1-c1ccccc1)CCCC3` returned a GFP response vs DMSO of 102%.

On to `O=C(Nc1cc(Sc2ccccn2)cc([N+](=O)[O-])c1)c1ccc(Cl)cc1`, for which the GFP response vs DMSO stood at 99.2%.

The compound `O=S(=O)(c1cccc(C(F)(F)F)c1)c1ccc(O)cn1` showed a GFP response vs DMSO of 98.5%.

For `COc1cc(/C=N/Nc2nc(C)cc(=O)[nH]2)ccc1O`, the GFP response vs DMSO amounted to 98.8%.

The compound `O=C(N/N=C/c1ccccc1Cl)c1ccc(F)cc1` had a GFP response vs DMSO of 97.2%.

Compound `Cc1cccc(C(=O)Nc2ccc(O)cc2)c1` came in with a GFP response vs DMSO of 97.3%.

Compound `COc1ccc(NC2=C(Cl)C(=O)N(CCc3ccccc3)C2=O)cc1` yielded a GFP response vs DMSO of 99.2%.

For `CN(C(=O)c1cccnc1)c1nc(-c2ccccc2)cs1`, the GFP response vs DMSO worked out at 95%.

`Cc1ccc(NC(=O)c2nc(S(=O)(=O)Cc3ccccc3C)ncc2Cl)cc1C` displayed a GFP response vs DMSO of 91.6%.

`Cc1cccn2c(=O)c(/C=C(\C#N)C(=O)NCc3ccco3)c(N3CCC(C(N)=O)CC3)nc12`: the GFP response vs DMSO amounted to 91.4%.

`Cc1cc(C)c(C)c(S(=O)(=O)ON2C(=O)c3ccccc3C2=O)c1C` returned a GFP response vs DMSO of 94.1%.

For the compound `CS(=O)(=O)c1nc(-c2cccs2)cc(C(F)(F)F)n1`, the GFP response vs DMSO stood at 88.6%.

Compound `COc1cc(NC(=O)c2cccs2)ccc1NC(=O)c1cc2ccccc2o1` yielded a GFP response vs DMSO of 98.7%.

As for `Cc1cc(NCCN2CCOCC2)n2ncc(-c3ccccc3)c2n1`, the GFP response vs DMSO came out at 99.4%.

Another test is described as follows: yeast TOR pathway reporter LAP4-GFP change – cell-based, cherry picks, flow cytometry, mother/daughter gates, confirmation (AID 2271).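 Also: ratio of sample to DMSO plate mean so 100% equals DMSO level.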 Conditions: S. cerevisiae LAP4-GFP strain, 3 h, at 10 µM, stronger effect = higher value, 100 means same as DMSO control. The method, boiled down: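 Test system: GFP-fusion yeast strain / Amount: 0.2 OD600 cells / Buffer or medium: SC medium / Dosing: 10 µM single dose / Incubation: compound exposure 3 h at 30 °C, end-over-end rotation / Detection: HT flow cytometry, GFP fluorescence channel / Evaluation: median GFP fluorescence as percent of plate-mean DMSO wells / Control set: DMSO-only negative wells, rapamycin 400 ng/mL positive wells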
For orientation: Flow cytometry measures light scatter and fluorescence of single cells or particles in a stream.
`COC(=O)Cn1cc(/C=C/c2cc[n+](C)cc2)c2ccccc21`: the GFP response relative to DMSO was 97.7% (inactive).

For `C=CCNC(=S)N/N=C(\C)c1cccc(OC)c1`, the GFP response relative to DMSO is 98.8% (inactive).

`COc1cccc(-c2nnc(NC(=O)c3ccc(S(=O)(=O)N4CCOCC4)cc3)o2)c1`: the GFP response relative to DMSO is 97.7% (inactive).

Regarding `CCc1ccc(CNC(=O)CCC(=O)N2Cc3cccc(OC)c3Oc3ncccc32)cc1`, the GFP response relative to DMSO is 94.4% (inactive).

Consider `N#C/C(=C\c1c(N2CCCCCC2)nc2ccccn2c1=O)C(=O)NCc1ccco1`, for which the GFP response relative to DMSO is 92.8% (inactive).

Consider `C=CCn1c(=O)c(C(=O)NCCc2ccccc2)c(O)c2ccccc21`, for which the GFP response relative to DMSO is 90.2% (inactive).

As for `CCOC(=O)COc1c(Cl)cc(/C=C2\N=C(C)OC2=O)cc1OC`, the GFP response relative to DMSO was 109% (inactive).

As to `CCOc1ccccc1/C=C/C(=O)c1ccc(Cl)cc1`, the GFP response relative to DMSO is 99.2% (inactive).

For the compound `Cc1c([N+](=O)[O-])cnc(Sc2ccccc2)c1[N+](=O)[O-]`, the GFP response relative to DMSO was 124% (inactive).

As to `O=C(COC(=O)c1ccc(NS(=O)(=O)c2cccs2)cc1O)Nc1nc2ccccc2s1`, the GFP response relative to DMSO was 91.4% (inactive).

In the case of `COc1ccc(Sc2ncnc3onc(C)c23)cc1`, the GFP response relative to DMSO is 118% (inactive).

For the compound `Cc1ccc(S(=O)(=O)N2C3C=CC(C3)C2C(=O)O)cc1` (stereo not given), the GFP response relative to DMSO is 95.3% (inactive).

On to `Cc1ccc(C(C[N+](=O)[O-])Sc2ccc(N)cc2)cc1` (stereo not given), for which the GFP response relative to DMSO was 135% (inactive).

Take `CCOc1ccc(N2C(=O)CC(SCCN)C2=O)cc1` (stereo not given): the GFP response relative to DMSO is 97.9% (inactive).

As for `O=C(O)Cc1sc(Nc2ccccc2)nc1-c1cccs1`, the GFP response relative to DMSO is 149% (inactive).

Turning to `COc1ccccc1-c1noc(CCC(=O)Nc2cccc(C(F)(F)F)c2)n1`, the GFP response relative to DMSO is 102% (inactive).

In the case of `Cn1cc(/C=C/c2cc[n+](C)cc2)c2cc(Cl)ccc21`, the GFP response relative to DMSO was 111% (inactive).

In the case of `COc1cccc(-c2noc(-c3cccnc3)n2)c1`, the GFP response relative to DMSO is 102% (inactive).

Turning to `COc1ccc(-c2ccc(SCC(=O)N3c4ccccc4CC3C)nn2)cc1OC` (stereo not given), the GFP response relative to DMSO is 100% (inactive).

For the compound `Cc1ccc2c(nc3s/c(=C\c4ccc(-c5ccccc5C(=O)O)o4)c(=O)n32)c1C`, the GFP response relative to DMSO is 243% (active).

For the compound `COC(=O)C1=C(C)NC(C)=C(C(=O)OC)C1c1ccc(OC(=O)c2oc3ccccc3c2C)c(OC)c1`, the GFP response relative to DMSO was 90% (inactive).

Consider `COc1ccc(N2CCN(C(=O)C3CCCN(S(=O)(=O)c4ccc(C)cc4)C3)CC2)cc1` (stereo not given), for which the GFP response relative to DMSO was 103% (inactive).

As for `O=C(Nc1nccs1)C(c1ccccc1)N1CCCCC1` (stereo not given), the GFP response relative to DMSO is 93.1% (inactive).

Consider `C/C(=N\NC(=O)c1cccc(Br)c1)c1ccc(Br)cc1`, for which the GFP response relative to DMSO is 106% (inactive).

For `O=C(OCCCOC(=O)c1ccc(Br)o1)c1ccc(Br)o1`, the GFP response relative to DMSO was 108% (inactive).

As to `CCOC(=O)Cc1csc(NC(=O)c2sc3nc4c(C)cc(C)cc4cc3c2N)n1`, the GFP response relative to DMSO is 84.2% (inactive).

With `Cc1nn2c(N3CCOCC3)c3c(nc2c1-c1ccccc1)CCCC3`, the GFP response relative to DMSO is 101% (inactive).

In the case of `O=C(Nc1cc(Sc2ccccn2)cc([N+](=O)[O-])c1)c1ccc(Cl)cc1`, the GFP response relative to DMSO was 99.2% (inactive).

As to `O=S(=O)(c1cccc(C(F)(F)F)c1)c1ccc(O)cn1`, the GFP response relative to DMSO was 96.7% (inactive).

`COc1cc(/C=N/Nc2nc(C)cc(=O)[nH]2)ccc1O`: the GFP response relative to DMSO was 87.2% (inactive).

Regarding `O=C(N/N=C/c1ccccc1Cl)c1ccc(F)cc1`, the GFP response relative to DMSO is 111% (inactive).

Regarding `Cc1cccc(C(=O)Nc2ccc(O)cc2)c1`, the GFP response relative to DMSO was 100% (inactive).

With `COc1ccc(NC2=C(Cl)C(=O)N(CCc3ccccc3)C2=O)cc1`, the GFP response relative to DMSO was 97.7% (inactive).

With `CN(C(=O)c1cccnc1)c1nc(-c2ccccc2)cs1`, the GFP response relative to DMSO was 102% (inactive).

Take `Cc1ccc(NC(=O)c2nc(S(=O)(=O)Cc3ccccc3C)ncc2Cl)cc1C`: the GFP response relative to DMSO is 107% (inactive).

With `Cc1cccn2c(=O)c(/C=C(\C#N)C(=O)NCc3ccco3)c(N3CCC(C(N)=O)CC3)nc12`, the GFP response relative to DMSO is 99.8% (inactive).

For `Cc1cc(C)c(C)c(S(=O)(=O)ON2C(=O)c3ccccc3C2=O)c1C`, the GFP response relative to DMSO is 206% (active).

For `CS(=O)(=O)c1nc(-c2cccs2)cc(C(F)(F)F)n1`, the GFP response relative to DMSO was 176% (active).

For `COc1cc(NC(=O)c2cccs2)ccc1NC(=O)c1cc2ccccc2o1`, the GFP response relative to DMSO is 96.7% (inactive).

Take `Cc1cc(NCCN2CCOCC2)n2ncc(-c3ccccc3)c2n1`: the GFP response relative to DMSO is 107% (inactive).
